The list is not random: actives were taken first. Their share in the collection is about 2%.
NTR1 agonist – NTR1 (human) agonism; 330,000 tested, 0.17% active; P30989; activation, % at 20 µM; AID 493036; NTR1-U2OS beta-arrestin-GFP spot imaging, agonist mode;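 active = activation at or above 40% of the spot to cytoplasm intensity ratio, with at least 20 cells analyzed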
CAL PDZ FP-1 – CAL PDZ (human) peptide binding inhibition; AID 602252; inhibition, % at 24.9 µM; 300,000 tested, 0.92% active; Q9HD26; purified CAL PDZ, TMR-peptide fluorescence polarization, 1 h;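 active = mean inhibition of at least 30% with at least half of replicates also reaching 30%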
CAL PDZ FP-2 – inhibitors of human CAL PDZ peptide binding; AID 504414; 330,000 tested, 0.02% active; Q9HD26; purified CAL PDZ, TMR-peptide fluorescence polarization, 1 h; inhibition, % at 20 µM;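 active = highest replicate inhibition of at least 40%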
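Material: tagged CAL PDZ domain; buffer or medium: 25 mM sodium phosphate pH 7.4, 150 mM NaCl, TCEP, IgG, Thesit; compound dosing: single point, 20 µM; schedule: 1 h incubation at room temperature before polarization reading; measured by: FP readout, S and P plane fluorescence; read-out basis: percent inhibition from loss of millipolarization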
PKA-R2B act – activates the human PKA-R2B holoenzyme complex. PKA-R2B holoenzyme dissociation, Cy5-IP20 fluorescence polarization; R2B truncated from residue 108, S112A mutant; 0% DMSO only, 100% 113 µM cGMP. activation, % at 11.4 µM. 340,000 tested, 0.079% active;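 active = activation above a cutoff set at the mean over all compounds plus 3 SD, cut at about 18% in these data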;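 note: higher means more holoenzyme dissociation and a rise in polarization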
Target sequence (P31323 whole entry, looked up, other chains not shown, the tested form may be a part): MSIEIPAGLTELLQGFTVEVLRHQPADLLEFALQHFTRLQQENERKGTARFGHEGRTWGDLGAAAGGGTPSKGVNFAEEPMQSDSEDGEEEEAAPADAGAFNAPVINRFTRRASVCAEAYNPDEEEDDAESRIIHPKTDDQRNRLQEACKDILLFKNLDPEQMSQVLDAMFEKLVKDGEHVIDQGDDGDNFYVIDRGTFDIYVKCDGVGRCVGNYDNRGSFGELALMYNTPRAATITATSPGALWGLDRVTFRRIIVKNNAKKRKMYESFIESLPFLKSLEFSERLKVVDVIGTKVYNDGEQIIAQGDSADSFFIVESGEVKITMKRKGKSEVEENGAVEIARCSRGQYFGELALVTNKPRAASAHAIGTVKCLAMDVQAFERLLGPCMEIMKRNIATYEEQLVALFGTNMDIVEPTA
PKA-R1A act – PKA-R1A complex activation | activation, % at 11.4 µM | 340,000 tested, 0.083% active | PKA-R1A dissociation, Cy5-IP20 fluorescence polarization; scaled: DMSO 0%, 113 µM cGMP 100%;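 active = percent activation above the mean of all tested compounds plus 3 SD, cut at about 19% in these data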;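 note: higher means more PKAc released from R1A so a rise in polarization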
dFosB act-1 – mouse delta FosB homodimer activation; AID 493131; P13346; purified delta FosB, TAMRA-CDK5 oligo fluorescence polarization; percent of positive-control signal above neutral wells; activation, % at 25 µM; 340,000 tested, 0.99% active;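 active = mean activation above about 17%, with every replicate also reaching it, limit read from the data, passing the limit was not always enough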
dFosB act-2 – enhances mouse delta FosB homodimer binding to DNA. shares compounds with dFosB act-1. purified delta FosB, TAMRA-CDK5 oligo fluorescence polarization; normalised: neutral wells 0, positive control 100. activation, % at 24.9 µM. 2,400 tested, under 10 active. AID 588690;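 active = highest replicate activation at or above 34% and every replicate reaching that threshold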;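 note: higher polarization means more probe DNA bound by delta FosB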
Hits are given with their value.

`N=C1/C(=C\c2ccc(Br)o2)C(=O)N=C2SC(CC(=O)N3CCCCC3)=NN12` gave NTR1 agonist inactive, CAL PDZ FP-1 inactive, CAL PDZ FP-2 inactive, PKA-R2B act inactive, PKA-R1A act inactive and dFosB act-1 inactive.
Screening CCc1ccc(NC(=O)c2c(C(=O)Nc3ccccc3)sc3nc(C)cc(=O)n23)cc1 returned NTR1 agonist inactive, CAL PDZ FP-2 inactive, PKA-R2B act inactive, PKA-R1A act inactive, dFosB act-1 35 and dFosB act-2 inactive.
Screening COc1cc2c(cc1OC)C(C)N(C(=O)c1cc3c(=O)oc4ccc(C)cc4c3s1)CC2 (centres undefined) returned NTR1 agonist inactive, CAL PDZ FP-2 inactive, PKA-R2B act inactive, PKA-R1A act inactive, dFosB act-1 41 and dFosB act-2 inactive.
COC(=O)c1c(NC(=O)c2cccc([N+](=O)[O-])c2)sc(C(N)=O)c1C was read as NTR1 agonist inactive, CAL PDZ FP-1 inactive, CAL PDZ FP-2 inactive, PKA-R2B act inactive, PKA-R1A act inactive, dFosB act-1 29 and dFosB act-2 inactive.
N=C1C(c2nc3ccccc3s2)=C(O)CN1NC(=O)c1c[nH]c2ccccc12 was read as NTR1 agonist inactive, CAL PDZ FP-1 inactive, CAL PDZ FP-2 inactive, PKA-R2B act inactive, PKA-R1A act inactive, dFosB act-1 27 and dFosB act-2 inactive.
Screening Cc1ccc2nc(-c3ccc(SCC(=O)Nc4ccc5c(c4)OCCO5)nc3)[nH]c2c1 returned NTR1 agonist inactive, CAL PDZ FP-1 inactive, CAL PDZ FP-2 inactive, PKA-R2B act inactive, PKA-R1A act inactive, dFosB act-1 50 and dFosB act-2 inactive.
`O=C(Nc1cccnc1Cl)c1cc(-c2ccc(Br)cc2)on1` gave NTR1 agonist inactive, CAL PDZ FP-1 inactive, CAL PDZ FP-2 inactive, PKA-R2B act inactive, PKA-R1A act inactive and dFosB act-1 inactive.
CS(=O)(=O)c1ccc2nc(NC(=O)c3ccc(NS(=O)(=O)c4ccc(F)c(F)c4)cc3)sc2c1 was read as NTR1 agonist inactive, CAL PDZ FP-1 inactive, CAL PDZ FP-2 inactive, PKA-R2B act inactive, PKA-R1A act inactive, dFosB act-1 35.5 and dFosB act-2 inactive.
Cc1cccc(N(CC(=O)NC2CCCC2)C(=O)CCCC(=O)Nc2ccccn2)c1 was read as NTR1 agonist inactive, CAL PDZ FP-1 inactive, CAL PDZ FP-2 inactive, PKA-R2B act inactive, PKA-R1A act inactive and dFosB act-1 inactive.
Screening COc1ccc(OC)c(NC(=O)C2CC(=O)N(c3ccccc3)C2)c1 (centres undefined) returned NTR1 agonist inactive, CAL PDZ FP-1 inactive, PKA-R2B act inactive, PKA-R1A act inactive and dFosB act-1 inactive.
CN1CCN(CC(O)(c2ccc(Cl)cc2)c2ccc(Cl)cc2)CC1 was read as NTR1 agonist inactive, CAL PDZ FP-1 inactive, CAL PDZ FP-2 inactive, PKA-R2B act inactive, PKA-R1A act inactive and dFosB act-1 inactive.
Screening COc1ccc(OC)c(NC(=O)c2cc(-c3cc(Cl)ccc3O)n[nH]2)c1 returned NTR1 agonist inactive, CAL PDZ FP-1 inactive, PKA-R2B act inactive, PKA-R1A act inactive and dFosB act-1 inconclusive.
Screening O=C(Nc1c(-c2ccccc2)nc2ncccn12)c1cc2ccccc2oc1=O returned NTR1 agonist inactive, CAL PDZ FP-2 inactive, PKA-R2B act inactive, PKA-R1A act inactive, dFosB act-1 38 and dFosB act-2 inactive.
`CCn1c(C)nc2cc(C(=O)N/N=C/c3ccc(O)c(O)c3O)ccc21` gave CAL PDZ FP-1 inactive, CAL PDZ FP-2 inactive, PKA-R2B act inactive, PKA-R1A act inactive and dFosB act-1 inactive.
Screening COc1ccccc1C(CNC(=O)c1ccc(NS(=O)(=O)c2ccc(F)c(C)c2)cc1)N1CCCC1 (centres undefined) returned NTR1 agonist inactive, CAL PDZ FP-1 inactive, CAL PDZ FP-2 inactive, PKA-R2B act inactive, PKA-R1A act inactive and dFosB act-1 inactive.
Screening CCC(C)c1ccc(S(=O)(=O)N2CCN(S(=O)(=O)c3ccc(NC(C)=O)cc3)CC2)cc1 (centres undefined) returned NTR1 agonist inactive, CAL PDZ FP-1 inactive, CAL PDZ FP-2 inactive, PKA-R2B act inactive, PKA-R1A act inactive, dFosB act-1 80 and dFosB act-2 inactive.
`O=C(NC1CCCCCC1)c1cccc(N2CCCC2=O)c1` gave NTR1 agonist inactive, CAL PDZ FP-1 inactive, CAL PDZ FP-2 inactive, PKA-R2B act inactive, PKA-R1A act inactive and dFosB act-1 inactive.
`CCOc1cc(/C=N/N=C(/N)c2nonc2N)cc(Br)c1OCc1ccc(Cl)cc1` gave NTR1 agonist inactive, CAL PDZ FP-2 inactive, PKA-R2B act inactive, PKA-R1A act inactive, dFosB act-1 34.1 and dFosB act-2 inactive.
O=C(Nc1nc(-c2ccccc2)nc2ccccc12)c1ccc(F)cc1 was read as NTR1 agonist inactive, CAL PDZ FP-1 inactive, CAL PDZ FP-2 inactive, PKA-R2B act inactive, PKA-R1A act inactive, dFosB act-1 22 and dFosB act-2 inactive.
O=C(Cn1nnc(-c2ccc(Cl)cc2)n1)N1CCN(C(=O)c2ccco2)CC1 was read as NTR1 agonist inactive, CAL PDZ FP-1 inactive, CAL PDZ FP-2 inactive, PKA-R2B act inactive, PKA-R1A act inactive and dFosB act-1 inactive.
`O=[N+]([O-])c1ccc(Nc2nc(NC3CCCCC3)nc(N3CCCC3)n2)cc1` gave NTR1 agonist inactive, CAL PDZ FP-1 inactive, CAL PDZ FP-2 inactive, PKA-R2B act inactive, PKA-R1A act inactive, dFosB act-1 48 and dFosB act-2 inactive.
CCCc1c(C)c2cccc(C)c2[nH]c1=O was read as NTR1 agonist inactive, CAL PDZ FP-1 inactive, PKA-R2B act inactive, PKA-R1A act inactive and dFosB act-1 inactive.
`CSc1ccc(CNc2nc3ccccc3n3cnnc23)cc1` gave NTR1 agonist inactive, CAL PDZ FP-1 inactive, CAL PDZ FP-2 inactive, PKA-R2B act inactive, PKA-R1A act inactive, dFosB act-1 26.5 and dFosB act-2 inactive.
`CCc1nn2c(=O)cc(COC(=O)c3ccc(SC)cc3OC)nc2s1` gave NTR1 agonist inactive, CAL PDZ FP-1 inactive, CAL PDZ FP-2 inactive, PKA-R2B act inactive, PKA-R1A act inactive and dFosB act-1 inactive.
Cc1cc(C)c2cc(C#N)c(SCC(=O)Nc3cc(C)on3)nc2c1 was read as NTR1 agonist inactive, CAL PDZ FP-1 inactive, CAL PDZ FP-2 inactive, PKA-R2B act inactive, PKA-R1A act inactive and dFosB act-1 inactive.
For Cc1ccc(C(=O)NCc2ccc3c(c2)OCO3)cc1 the results were NTR1 agonist inactive, CAL PDZ FP-1 inactive, CAL PDZ FP-2 inactive, PKA-R2B act inactive, PKA-R1A act inactive and dFosB act-1 inactive.
For COc1cc2c(cc1OC)C(c1cccs1)N(C(=O)c1ccc(S(=O)(=O)N(C)C)cc1)CC2 (centres undefined) the results were NTR1 agonist inactive, CAL PDZ FP-1 inactive, CAL PDZ FP-2 inactive, PKA-R2B act inactive, PKA-R1A act inactive and dFosB act-1 inactive.
